# Hit rate of the full screen: of about 330,000 compounds, about 1,000 (0.3%) were called active. This excerpt belongs to a sample that is enriched for actives. A number with no mark means an inactive call.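 Rule for the calls: active = activity change at or below -40% at 20 µM; inactive = the rest.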
# Target: Apoptotic protease-activating factor 1 (Homo sapiens) (UniProt O14727)
# Assay: enhancers of Apaf-1-driven caspase-3 activation – biochemical, DEVD-Rh110 fluorescence, uHTS, primary screen (AID 489031)
# Conditions: Apaf-1 apoptosome caspase-3 activation, at 20 µM, stronger effect = lower value
# In short: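 Schedule: 30 min preincubation, 50 min reaction, room temperature / System: biochemical Apaf-1 apoptosome reconstitution / Medium: 20 mM HEPES pH 7.5 with CHAPS, BSA / Evaluation: Caspase-3 cleavage activity downstream of Apaf-1 activation / Detection: Caspase-3-released Rh110 fluorescence, 540 nm emission, 480 nm excitation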
# Sequence of Apoptotic protease-activating factor 1 (Homo sapiens) (O14727 whole entry, looked up): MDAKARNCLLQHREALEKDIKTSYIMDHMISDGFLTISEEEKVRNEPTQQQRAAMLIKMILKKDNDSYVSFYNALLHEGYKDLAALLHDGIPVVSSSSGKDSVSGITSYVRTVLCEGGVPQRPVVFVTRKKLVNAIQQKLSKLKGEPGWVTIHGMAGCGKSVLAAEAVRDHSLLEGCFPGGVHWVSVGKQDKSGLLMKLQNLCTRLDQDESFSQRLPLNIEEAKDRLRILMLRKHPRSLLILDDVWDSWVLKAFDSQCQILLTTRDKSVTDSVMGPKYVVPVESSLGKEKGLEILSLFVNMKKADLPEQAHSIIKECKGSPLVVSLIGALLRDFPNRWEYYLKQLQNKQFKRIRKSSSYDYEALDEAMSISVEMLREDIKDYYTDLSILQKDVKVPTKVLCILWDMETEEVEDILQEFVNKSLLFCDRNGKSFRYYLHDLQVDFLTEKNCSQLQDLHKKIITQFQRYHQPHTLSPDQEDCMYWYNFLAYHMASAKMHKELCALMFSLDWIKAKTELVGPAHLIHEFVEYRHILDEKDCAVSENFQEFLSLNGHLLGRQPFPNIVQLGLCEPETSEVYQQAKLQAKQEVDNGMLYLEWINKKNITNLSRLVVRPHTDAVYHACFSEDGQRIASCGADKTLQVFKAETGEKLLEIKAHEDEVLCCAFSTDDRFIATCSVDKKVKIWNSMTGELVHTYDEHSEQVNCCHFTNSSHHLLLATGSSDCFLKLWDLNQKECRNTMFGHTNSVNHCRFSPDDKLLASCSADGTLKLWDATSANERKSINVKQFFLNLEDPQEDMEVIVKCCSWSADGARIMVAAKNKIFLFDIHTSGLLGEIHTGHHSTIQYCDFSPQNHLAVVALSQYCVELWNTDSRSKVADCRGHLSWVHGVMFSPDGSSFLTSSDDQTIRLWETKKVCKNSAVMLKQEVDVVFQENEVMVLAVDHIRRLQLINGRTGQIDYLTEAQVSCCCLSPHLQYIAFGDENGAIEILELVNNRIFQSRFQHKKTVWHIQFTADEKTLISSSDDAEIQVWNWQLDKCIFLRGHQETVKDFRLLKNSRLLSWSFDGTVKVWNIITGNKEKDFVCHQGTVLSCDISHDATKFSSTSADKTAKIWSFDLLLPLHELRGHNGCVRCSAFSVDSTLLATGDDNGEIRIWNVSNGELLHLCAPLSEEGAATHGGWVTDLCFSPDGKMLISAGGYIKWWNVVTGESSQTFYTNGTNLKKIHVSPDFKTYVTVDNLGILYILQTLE
row,SMILES,"activity change, negative = activation"
1,Clc1cccc(-c2nc3nc4ccccc4nc3n2Cc2ccco2)c1,-136% (active)
2,C=C(C)C(=O)Nc1cccc(C2=NOC3(C2)C[C@H](C(N)=O)N(C(=O)C(c2ccccc2)c2ccccc2)C3)c1 (some centres undefined),-78.2% (active)
3,O=C(Nc1ccccc1F)c1ccccc1-c1ccccc1,-42.2% (active)
4,COc1ccccc1C1C(C#N)=C(N)Oc2c1c(-c1ccccc1)nn2-c1ccccc1 (centres undefined),42.2%
5,COc1ccc(C2c3ccc(O)cc3Oc3ncn(CCCO)c(=N)c32)cc1OC (centres undefined),-43.4% (active)
6,Cc1ccc2nc(N3CCN(C(=O)c4ccco4)CC3)sc2c1,41.9%
7,N#Cc1c(N2CCCCC2)nc(N)c2c(N)nc(SCC(=O)O)cc12,96%
8,O=c1cc(N2CCCCC2)c(-c2ccccc2)nn1Cc1cccc(F)c1,44%
9,COc1cc(C2C(C#N)=C(N)Oc3n[nH]c(-c4ccccn4)c32)cc(OC)c1OC (centres undefined),-84.8% (active)
10,C=CC1=C(C(=O)O)N2C(=O)[C@@H](NC(=O)/C(=N/OCC(=O)O)c3csc(N)n3)[C@H]2SC1,-112% (active)
11,OC(CNCC1CCCO1)Cn1c2ccc(Br)cc2c2cc(Br)ccc21 (centres undefined),43.4%
12,Cc1[nH]n(-c2ccccc2)c(=O)c1/C=N/NC(=O)c1ccoc1C,61.5%
13,Cc1ccc(S(=O)(=O)c2c(N)n(C)c3nc4ccccc4nc23)cc1,-405% (active)
14,O=C(CN1C(=O)C2C3C=CC(C3)C2C1=O)NCCc1ccccc1Cl (centres undefined),-99.8% (active)
15,CC(C)n1cnc2c(NCc3ccccc3)cc(OCC3CCN(C)CC3)cc21,96.4%
16,COc1ccc(Cl)cc1NC(=O)CCS(=O)(=O)c1ccc(Br)cc1,-182% (active)
17,CC(=O)NC(=S)NNC(=O)c1ccc(Br)cc1,-56.7% (active)
18,COC(=O)[C@H]1[C@H]2C[C@H]3c4[nH]c5ccccc5c4CCN3C[C@@H]2CC[C@@H]1O,13.4%
19,N#CC1(C#N)C(C(=O)C23CC4CC(CC(C4)C2)C3)C12CCOCC2 (centres undefined),-214% (active)
20,C=CCn1c(N)c(C(=O)OCC(C)C)c2nc3ccccc3nc21,54.1%
21,O=[N+]([O-])c1ccc2nc(-c3ccccn3)[nH]c2c1,-143% (active)
22,Cc1ccc(-c2ccc(/C=N/NC(=O)CN3CCOCC3)o2)cc1[N+](=O)[O-],73.9%

row,SMILES,"activity change, negative = activation"
1,Cc1ccc(N=C2NC(=O)/C(=C/C=C/c3ccco3)S2)cc1C,61.8%
2,CCCCNC(=O)C(C)N(CCN(C)C)C(=O)CCCN1C(=O)NC(c2ccc(Cl)cc2)C(C(=O)OCc2ccccc2)=C1C (centres undefined),57.1%
3,COc1ccc2c(c1)CCNC2Cc1ccc(OC)c(O)c1 (centres undefined),-42.7% (active)
4,COC1=C(N2CCOCC2)C(=O)c2ccccc2C1=O,65.8%
5,CC(C)c1ccccc1OCC(O)CN(CC(O)COc1cccc2ccccc12)C(C)C (centres undefined),57.3%
6,CCCCCCCCCCOC(=O)Cn1c(COc2ccc(C)cc2)[n+](C)c2ccccc21,77.7%
7,CC[N+](C)(CC)CCC[n+]1c(-c2ccccc2)c2cc(N)ccc2c2ccc(N)cc21,98.2%
8,CC1CC(=S)Nc2ccccc2N1Cc1ccccc1 (centres undefined),41.4%
9,CCCC[C@@H]1CN=C(N)N1CCc1cc(C(F)(F)F)cc(C(F)(F)F)c1,52.3%
10,CCOC(=O)c1ccc(Nc2cc3ccccc3c(=O)[nH]2)cc1,92.5%
11,CN(C)CCCN(C(=O)c1ccc(S(=O)(=O)N2CCCCCC2)cc1)c1nc2ccc(Br)cc2s1,60.4%
12,O=C(NCc1ccccn1)c1ccc2nc(-c3ccco3)c(-c3ccco3)nc2c1,60.6%
13,CCOc1c(Br)cc(/C=C2\C(=O)N(CCC#N)N=C2C)cc1OC,75.9%
14,CCOc1ccc(N=C2NC(=O)S/C2=C\c2ccc(O)cc2)cc1,-72% (active)
15,O=[N+]([O-])c1c(NCCO)cc(Sc2nc3ccccc3s2)c2nonc12,90.7%
16,CCCCN(CCCC)CCC(O)c1cc2c(Cl)cc(Cl)cc2c2cc(C(F)(F)F)ccc12 (centres undefined),48.9%
17,c1ccc(C[C@H]2CNCCN2CCC23CC4CC(CC(C4)C2)C3)cc1,47.5%
18,COC(=O)C(C)N(C#N)c1nc(C)nc(C)n1 (centres undefined),-363% (active)
19,NC(N)=N/N=C/c1ccc(OCc2ccc(Cl)cc2Cl)cc1,65.5%
20,Cc1c(-c2nn(C)c(=O)c3ccccc23)oc2ccc(F)cc2c1=O,82%
21,CN(C)S(=O)(=O)c1ccc(C(=O)NCCN=C2NS(=O)(=O)c3ccccc32)cc1,-486% (active)
22,CC(C)n1cnc2c(NCc3ccccc3)cc(N[C@@H](CO)Cc3ccccc3)cc21,94.5%

row,SMILES,"activity change, negative = activation"
1,c1ccc2c(CCN3CCNC[C@H]3Cc3cccc4ccccc34)cccc2c1,67%
2,CC(C)Cn1c(N)c(C(=O)NCc2cccs2)c2nc3ccccc3nc21,63.4%
3,CN1CCN(c2ccccc2NC(=O)COc2ccc(C3CCCCC3)cc2)CC1,43.6%
4,Brc1ccc(/C=N/N2CCN(C3c4ccccc4-c4ccccc43)CC2)s1,-255% (active)
5,C/C(=N\NC(=O)CNc1cccc2ccccc12)c1ccc(Br)s1,90.2%
6,CN1CC(=O)N=C1N,3.64%
7,Clc1ccccc1CSc1nnc(-c2ccco2)c(-c2ccco2)n1,49.9%
8,CCN(CC(=O)NCc1cccs1)C(=O)c1cccc(S(=O)(=O)Nc2ccccc2OC)c1,60.2%
9,CCN1C(=NCc2ccc(OC)cc2)N[C@@H](CCc2ccccc2)[C@H](C(=O)NCc2ccc(OC)cc2)[C@H]1C,40.4%
10,O=C(Nc1cccc(C(F)(F)F)c1)c1cnccn1,-50.6% (active)
11,Cc1ccc(S(=O)(=O)C(C#N)c2nc3ccccc3nc2N2CCCC2)cc1C (centres undefined),60%
12,COc1ccccc1OCC(=O)Nc1c2c(nn1-c1ccc(F)cc1)CS(=O)(=O)C2,-88% (active)
13,CC(=O)N=c1ncn(CC(COC(C)=O)OC(C)=O)c2nc[nH]c12 (centres undefined),74.2%
14,COc1cccc(-c2sc3ccc(OC)cc3c2-c2ccc(OCCN3CCCCC3)cc2)c1,61.8%
15,COCCNC(=O)Nc1ccc2nc(-c3ccco3)c(-c3ccco3)nc2c1,64.8%
16,Nc1ccc2nn(-c3ccc(Cl)cc3)nc2c1,83.8%
17,C#CCOCCOCCOCCNc1nc(N2CCN(C(=O)CCCCCCCCCCNC(=O)[C@H]([C@@H](C)CC)n3cc(CCCCN=C(N)N)nn3)CC2)nc(N2CCN(C(=O)CCCCCCCCCCNC(=O)[C@H](CO)n3cc(CCCSC)nn3)CC2)n1,59.2%
18,Cc1ccc(C(=O)N/N=C\c2cc(Br)c(Br)o2)cn1,75.4%
19,C#CCOCCOCCOCCNc1nc(N2CCN(C(=O)CCCCCCCCCCNC(=O)Cn3cc(CCCCCN)nn3)CC2)nc(N2CCN(C(=O)CCCCCCCCCCNC(=O)[C@H](CO)n3cc(CCCSC)nn3)CC2)n1,60.7%
20,Cc1cc2oc3ccc(NCCC4CCCN4C)cc3c(=O)c2cc1C (centres undefined),46.9%

# Source: PubChem BioAssay AID489031 (Sanford-Burnham Center for Chemical Genomics, 2010)
